By Ki is commonly meant a dissociation constant, usually derived from enzyme kinetics or from competition with a known ligand.

The structures appear in SMILES notation.

We go through 2 compounds from ChEMBL document CHEMBL1154674, “Synthesis and evaluation of three 18F-labeled aminophenylbenzothiazoles as amyloid imaging agents” (J Med Chem, 2009).

This test deals with Amyloid-beta precursor protein (Homo sapiens, UniProt P05067). The test is described as follows: Displacement of [125I]IMPY from beta-amyloid plaques in Alzheimer's disease patient brain homogenate. In kind it is tissue-based. An outline of the steps: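 Test compound was added at 10^-5–10^-10 M, serially diluted in PBS containing 0.1% BSA. Nonspecific binding was defined with 600 nM unlabeled IMPY. Incubation was 37 °C for 2 h, followed by GF/B vacuum filtration, PBS washes and γ counting. Ki came from nonlinear regression.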
Sequence of Amyloid-beta precursor protein (P05067 whole entry): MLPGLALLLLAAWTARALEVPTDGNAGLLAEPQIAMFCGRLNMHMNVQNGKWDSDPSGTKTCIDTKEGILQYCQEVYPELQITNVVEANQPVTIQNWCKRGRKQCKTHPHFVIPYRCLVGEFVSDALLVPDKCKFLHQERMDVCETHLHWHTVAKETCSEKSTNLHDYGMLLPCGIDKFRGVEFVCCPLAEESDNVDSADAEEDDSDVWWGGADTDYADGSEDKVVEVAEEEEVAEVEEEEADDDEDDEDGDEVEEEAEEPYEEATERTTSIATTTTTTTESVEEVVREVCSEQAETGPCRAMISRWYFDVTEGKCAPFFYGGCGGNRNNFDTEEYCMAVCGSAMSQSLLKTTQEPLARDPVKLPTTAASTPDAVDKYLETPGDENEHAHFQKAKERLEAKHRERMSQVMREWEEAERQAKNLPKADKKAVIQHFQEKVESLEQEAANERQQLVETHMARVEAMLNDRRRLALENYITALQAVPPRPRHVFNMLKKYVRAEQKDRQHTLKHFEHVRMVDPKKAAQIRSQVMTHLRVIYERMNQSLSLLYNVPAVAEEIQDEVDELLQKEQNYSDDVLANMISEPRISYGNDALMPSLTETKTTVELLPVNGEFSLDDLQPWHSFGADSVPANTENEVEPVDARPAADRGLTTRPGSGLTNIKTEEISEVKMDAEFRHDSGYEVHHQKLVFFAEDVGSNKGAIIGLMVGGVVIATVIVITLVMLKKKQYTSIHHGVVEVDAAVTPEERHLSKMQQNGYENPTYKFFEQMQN
(In general: Loss of bound radioactivity is the signal in a displacement assay; it reports binding, not function.)

The compound `Nc1ccc2nc(-c3ccc(F)cc3)sc2c1` had a Ki of 10 nM. Next, `CNc1ccc2nc(-c3ccc(F)cc3)sc2c1`: 4.1 nM.
